The target of test [1] is Nischarin (Rattus norvegicus, UniProt Q4G017). The experiment in a line: Displacement of […] from imidazoline I1 receptor in Sprague-Dawley rat kidney membranes after 45 mins by liquid scintillation counting. The format is cell membranes, Membrane. On the technique in general: Loss of bound radioactivity is the signal in a displacement assay; it reports binding, not function.

Test [2] is described as follows: Displacement of […] from imidazoline I2 receptor in Sprague-Dawley rat kidney membranes after 45 mins by liquid scintillation counting. The class given is cell membranes, Membrane.
The target of test [3] is T1, Adrenergic receptor alpha-1 (Rattus norvegicus, UniProt P15823+P23944+P43140).
T1 sequence (P15823 whole entry): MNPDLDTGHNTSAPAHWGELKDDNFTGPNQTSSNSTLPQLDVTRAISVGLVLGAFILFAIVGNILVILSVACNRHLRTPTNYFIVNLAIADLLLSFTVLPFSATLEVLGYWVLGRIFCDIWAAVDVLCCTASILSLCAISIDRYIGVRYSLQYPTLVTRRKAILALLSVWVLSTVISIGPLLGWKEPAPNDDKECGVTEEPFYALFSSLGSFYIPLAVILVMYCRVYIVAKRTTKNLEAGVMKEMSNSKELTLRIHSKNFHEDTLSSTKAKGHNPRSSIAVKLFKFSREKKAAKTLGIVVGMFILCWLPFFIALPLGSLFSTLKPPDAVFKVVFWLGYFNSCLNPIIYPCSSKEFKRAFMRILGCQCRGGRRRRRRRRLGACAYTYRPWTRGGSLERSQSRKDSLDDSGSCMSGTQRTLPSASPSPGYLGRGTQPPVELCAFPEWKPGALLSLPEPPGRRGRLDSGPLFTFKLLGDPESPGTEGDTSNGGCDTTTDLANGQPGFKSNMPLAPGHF
T1 sequence (P23944 whole entry): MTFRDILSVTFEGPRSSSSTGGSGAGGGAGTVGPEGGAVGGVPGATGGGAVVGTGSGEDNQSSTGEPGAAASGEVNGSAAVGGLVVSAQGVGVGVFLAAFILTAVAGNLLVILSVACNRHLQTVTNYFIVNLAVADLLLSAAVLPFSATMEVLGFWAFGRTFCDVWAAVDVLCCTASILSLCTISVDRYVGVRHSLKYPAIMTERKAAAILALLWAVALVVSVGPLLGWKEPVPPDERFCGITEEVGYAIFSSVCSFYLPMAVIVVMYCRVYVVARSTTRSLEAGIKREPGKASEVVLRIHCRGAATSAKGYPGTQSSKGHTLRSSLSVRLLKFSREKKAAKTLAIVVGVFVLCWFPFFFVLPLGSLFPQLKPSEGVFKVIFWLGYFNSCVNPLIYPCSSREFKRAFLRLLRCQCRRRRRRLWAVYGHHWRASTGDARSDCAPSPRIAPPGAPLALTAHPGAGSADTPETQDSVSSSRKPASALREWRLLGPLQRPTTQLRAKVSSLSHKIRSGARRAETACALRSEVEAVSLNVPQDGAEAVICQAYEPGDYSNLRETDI
T1 sequence (P43140 whole entry): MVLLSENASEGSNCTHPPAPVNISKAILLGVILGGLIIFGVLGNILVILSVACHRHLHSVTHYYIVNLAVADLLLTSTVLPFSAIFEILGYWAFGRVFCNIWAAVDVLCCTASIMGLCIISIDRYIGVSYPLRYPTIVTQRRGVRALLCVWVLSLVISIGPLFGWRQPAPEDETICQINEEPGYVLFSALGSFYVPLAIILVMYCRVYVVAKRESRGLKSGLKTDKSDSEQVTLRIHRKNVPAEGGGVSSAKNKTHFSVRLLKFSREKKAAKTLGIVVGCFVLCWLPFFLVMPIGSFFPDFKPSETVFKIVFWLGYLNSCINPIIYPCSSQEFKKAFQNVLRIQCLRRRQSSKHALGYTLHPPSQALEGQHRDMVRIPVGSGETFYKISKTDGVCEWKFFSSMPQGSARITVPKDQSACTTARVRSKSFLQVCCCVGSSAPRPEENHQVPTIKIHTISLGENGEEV
Nature of the test: Displacement of [3H]prazosin from alpha1-adrenoceptor in Sprague-Dawley rat brain membranes after 45 mins by liquid scintillation counting. The class given is cell membranes, Membrane. The method, boiled down:
(§1)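 Crude P2 membranes from brains of male Sprague-Dawley rats (250–280 g), 0.2–0.3 mg protein. Radioligand 1 nM [3H]RX821002 (α2) or [3H]prazosin (α1); 11 concentrations of compound, 0.1 nM–100 µM. Non-specific binding: 10 µM rauwolscine (α2) or 10 µM phenylephrine (α1). Triplicate incubation, RT, 45 min. PEI-soaked glass-fibre filtration, then scintillation counting. Ki by Cheng-Prusoff; 3–4 experiments, or one for low-affinity compounds.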

Test [4] addresses T2, Adrenergic receptor alpha-2 (Rattus norvegicus, UniProt P22086+P19328+P22909).
T2 sequence (P22086 whole entry): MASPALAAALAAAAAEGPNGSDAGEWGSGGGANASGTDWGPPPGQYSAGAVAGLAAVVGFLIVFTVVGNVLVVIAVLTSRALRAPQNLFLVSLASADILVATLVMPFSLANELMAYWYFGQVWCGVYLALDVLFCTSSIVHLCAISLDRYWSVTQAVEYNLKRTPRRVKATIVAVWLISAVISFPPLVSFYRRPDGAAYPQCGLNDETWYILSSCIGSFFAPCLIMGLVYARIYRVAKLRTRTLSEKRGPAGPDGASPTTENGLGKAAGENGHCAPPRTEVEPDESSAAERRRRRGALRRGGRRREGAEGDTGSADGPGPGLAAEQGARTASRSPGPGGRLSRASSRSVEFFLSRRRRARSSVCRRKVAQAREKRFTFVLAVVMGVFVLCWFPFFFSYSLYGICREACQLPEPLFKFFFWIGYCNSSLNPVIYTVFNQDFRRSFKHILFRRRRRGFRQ
T2 sequence (P19328 whole entry): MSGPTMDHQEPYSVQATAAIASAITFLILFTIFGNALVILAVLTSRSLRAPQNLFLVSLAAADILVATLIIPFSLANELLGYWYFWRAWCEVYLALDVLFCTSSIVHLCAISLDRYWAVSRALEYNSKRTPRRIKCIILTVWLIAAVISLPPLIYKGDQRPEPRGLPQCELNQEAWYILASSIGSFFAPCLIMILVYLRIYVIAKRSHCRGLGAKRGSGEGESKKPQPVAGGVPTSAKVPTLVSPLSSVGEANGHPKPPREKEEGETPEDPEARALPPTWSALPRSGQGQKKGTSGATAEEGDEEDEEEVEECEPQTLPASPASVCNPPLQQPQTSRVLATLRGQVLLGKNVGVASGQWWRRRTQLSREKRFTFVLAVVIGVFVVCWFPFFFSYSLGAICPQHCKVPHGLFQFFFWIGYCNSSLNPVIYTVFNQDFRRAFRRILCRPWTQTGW
T2 sequence (P22909 whole entry): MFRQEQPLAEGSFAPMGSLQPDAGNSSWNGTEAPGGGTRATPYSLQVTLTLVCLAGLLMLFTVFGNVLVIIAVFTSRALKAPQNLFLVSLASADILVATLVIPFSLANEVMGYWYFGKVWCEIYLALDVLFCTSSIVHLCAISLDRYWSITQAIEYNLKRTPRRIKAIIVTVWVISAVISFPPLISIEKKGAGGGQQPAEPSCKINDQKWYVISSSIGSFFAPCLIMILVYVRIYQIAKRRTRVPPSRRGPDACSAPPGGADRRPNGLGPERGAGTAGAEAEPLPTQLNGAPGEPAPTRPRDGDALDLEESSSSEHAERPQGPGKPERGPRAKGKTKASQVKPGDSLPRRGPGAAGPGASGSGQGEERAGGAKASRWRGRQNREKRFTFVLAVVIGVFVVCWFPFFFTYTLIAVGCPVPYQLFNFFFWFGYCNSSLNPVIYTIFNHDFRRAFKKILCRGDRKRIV
Nature of the test: Displacement of [3H]RX821002 from alpha2-adrenoceptor in Sprague-Dawley rat brain membranes after 45 mins by liquid scintillation counting. The format is cell membranes, Membrane. The method, boiled down:
as §1

In test [5] the target is T3, Alpha-2B adrenergic receptor (Homo sapiens, UniProt P18089).
T3 sequence (P18089 whole entry): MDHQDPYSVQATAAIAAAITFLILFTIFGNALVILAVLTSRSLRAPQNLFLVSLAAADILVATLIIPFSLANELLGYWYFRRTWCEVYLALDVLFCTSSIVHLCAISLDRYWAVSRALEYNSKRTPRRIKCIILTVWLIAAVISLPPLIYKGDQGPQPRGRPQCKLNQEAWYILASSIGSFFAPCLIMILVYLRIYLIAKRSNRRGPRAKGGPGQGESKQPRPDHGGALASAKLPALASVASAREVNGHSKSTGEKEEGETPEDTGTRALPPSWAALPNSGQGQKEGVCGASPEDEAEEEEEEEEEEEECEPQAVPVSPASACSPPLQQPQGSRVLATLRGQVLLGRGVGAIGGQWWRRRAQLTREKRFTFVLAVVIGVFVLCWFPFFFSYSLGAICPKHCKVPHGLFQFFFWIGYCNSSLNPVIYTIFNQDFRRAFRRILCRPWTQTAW
The experiment in a line: Displacement of [3H]RS-79948-197 from human alpha2B adrenoceptor expressed in CHO-K1 cells after 45 mins by liquid scintillation counting. The format is cell-based. The method in brief: (§2)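 Membranes from CHO-K1 cells stably expressing each human α2-AR subtype (6–10 µg protein). Used 0.2 nM [3H]RS-79948-197 and 8 serial dilutions of competitor in 50 mM potassium phosphate, pH 7.4. Non-specific binding defined with 100 µM oxymetazoline. Filtration, then scintillation counting. Run in duplicate, at least 3 repeats. One-site nonlinear fit; IC50 converted to Ki by Cheng-Prusoff.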

Test [6] has as its target T4, Alpha-2C adrenergic receptor (Homo sapiens, UniProt P18825).
T4 sequence (P18825 whole entry): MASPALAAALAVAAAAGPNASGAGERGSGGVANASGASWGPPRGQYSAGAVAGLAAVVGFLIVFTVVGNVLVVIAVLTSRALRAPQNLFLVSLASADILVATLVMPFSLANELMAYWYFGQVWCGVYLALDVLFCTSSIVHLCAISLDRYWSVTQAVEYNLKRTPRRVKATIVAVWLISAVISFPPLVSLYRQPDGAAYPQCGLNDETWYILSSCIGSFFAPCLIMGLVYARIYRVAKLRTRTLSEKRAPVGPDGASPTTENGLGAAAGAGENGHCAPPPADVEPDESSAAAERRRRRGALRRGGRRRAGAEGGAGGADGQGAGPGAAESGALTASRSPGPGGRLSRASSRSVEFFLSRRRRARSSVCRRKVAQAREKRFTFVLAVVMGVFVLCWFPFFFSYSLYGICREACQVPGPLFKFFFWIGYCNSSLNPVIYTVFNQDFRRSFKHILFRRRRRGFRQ
Nature of the test: Displacement of [3H]RS-79948-197 from human alpha2C adrenoceptor expressed in CHO-K1 cells after 45 mins by liquid scintillation counting. The format is cell-based. The method, boiled down: as §2

In test [7] the target is T5, Alpha-2A adrenergic receptor (Homo sapiens) (UniProt P08913).
T5 sequence (whole entry): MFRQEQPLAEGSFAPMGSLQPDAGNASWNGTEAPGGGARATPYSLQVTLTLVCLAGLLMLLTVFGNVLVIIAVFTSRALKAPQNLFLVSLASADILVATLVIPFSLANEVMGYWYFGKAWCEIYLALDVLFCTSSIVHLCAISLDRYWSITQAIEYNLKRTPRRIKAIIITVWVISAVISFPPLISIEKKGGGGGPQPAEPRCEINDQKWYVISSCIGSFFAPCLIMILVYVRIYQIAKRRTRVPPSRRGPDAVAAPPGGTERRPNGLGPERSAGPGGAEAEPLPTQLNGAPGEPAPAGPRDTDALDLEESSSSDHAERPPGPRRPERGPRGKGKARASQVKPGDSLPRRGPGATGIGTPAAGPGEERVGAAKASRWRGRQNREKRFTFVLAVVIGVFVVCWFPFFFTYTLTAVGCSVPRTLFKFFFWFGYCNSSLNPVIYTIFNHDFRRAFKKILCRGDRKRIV
The experiment in a line: Intrinsic activity at human alpha2A adrenoceptor expressed in CHO-K1 cells after 30 mins by [35S]GTPgammaS binding assay relative to norepinephrine. The class given is functional, cell-based. The method, boiled down:
(§3)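 Membranes from CHO cells stably expressing human α2A-AR (5 µg protein) were incubated with 7 or 8 serial dilutions of compound and 0.1 nM [35S]GTPγS. Buffer: 25 mM Tris, 1 mM EDTA, 5 mM MgCl2, 20 mM NaCl, 1 µM GDP, 1 mM DTT, 30 µM ascorbic acid, pH 7.4. Incubation 30 min at RT, then vacuum filtration and scintillation counting. Run in duplicate, at least 3 repeats.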
In general terms: GTPγS resists hydrolysis and so accumulates on activated G proteins.

Test [8] addresses T6, Alpha-2A adrenergic receptor (Homo sapiens, UniProt P08913).
T6 sequence (P08913 whole entry): T5 sequence (whole entry)
Nature of the test: Agonist activity at human alpha2A adrenoceptor expressed in CHO-K1 cells after 30 mins by [35S]GTPgammaS binding assay. The class given is functional, cell-based. The method in brief: as §3

Test [9] concerns the target T6, Alpha-2A adrenergic receptor. The experiment in a line: Displacement of [3H]RS-79948-197 from human alpha2A adrenoceptor expressed in CHO-K1 cells after 45 mins by liquid scintillation counting. The class given is cell-based. The method in brief:
as §2

Usually IC50 stands for the point on the concentration scale where inhibition reaches its midpoint. High values mean weaker potency, low ones greater potency. The term Ki denotes the equilibrium dissociation constant of an inhibitor or competing ligand from its target. A high value points to weaker binding. The term EC50 denotes the concentration needed to bring the measured effect to its halfway point.

Structures are written as SMILES.

Chain of Nischarin (Q4G017 whole entry): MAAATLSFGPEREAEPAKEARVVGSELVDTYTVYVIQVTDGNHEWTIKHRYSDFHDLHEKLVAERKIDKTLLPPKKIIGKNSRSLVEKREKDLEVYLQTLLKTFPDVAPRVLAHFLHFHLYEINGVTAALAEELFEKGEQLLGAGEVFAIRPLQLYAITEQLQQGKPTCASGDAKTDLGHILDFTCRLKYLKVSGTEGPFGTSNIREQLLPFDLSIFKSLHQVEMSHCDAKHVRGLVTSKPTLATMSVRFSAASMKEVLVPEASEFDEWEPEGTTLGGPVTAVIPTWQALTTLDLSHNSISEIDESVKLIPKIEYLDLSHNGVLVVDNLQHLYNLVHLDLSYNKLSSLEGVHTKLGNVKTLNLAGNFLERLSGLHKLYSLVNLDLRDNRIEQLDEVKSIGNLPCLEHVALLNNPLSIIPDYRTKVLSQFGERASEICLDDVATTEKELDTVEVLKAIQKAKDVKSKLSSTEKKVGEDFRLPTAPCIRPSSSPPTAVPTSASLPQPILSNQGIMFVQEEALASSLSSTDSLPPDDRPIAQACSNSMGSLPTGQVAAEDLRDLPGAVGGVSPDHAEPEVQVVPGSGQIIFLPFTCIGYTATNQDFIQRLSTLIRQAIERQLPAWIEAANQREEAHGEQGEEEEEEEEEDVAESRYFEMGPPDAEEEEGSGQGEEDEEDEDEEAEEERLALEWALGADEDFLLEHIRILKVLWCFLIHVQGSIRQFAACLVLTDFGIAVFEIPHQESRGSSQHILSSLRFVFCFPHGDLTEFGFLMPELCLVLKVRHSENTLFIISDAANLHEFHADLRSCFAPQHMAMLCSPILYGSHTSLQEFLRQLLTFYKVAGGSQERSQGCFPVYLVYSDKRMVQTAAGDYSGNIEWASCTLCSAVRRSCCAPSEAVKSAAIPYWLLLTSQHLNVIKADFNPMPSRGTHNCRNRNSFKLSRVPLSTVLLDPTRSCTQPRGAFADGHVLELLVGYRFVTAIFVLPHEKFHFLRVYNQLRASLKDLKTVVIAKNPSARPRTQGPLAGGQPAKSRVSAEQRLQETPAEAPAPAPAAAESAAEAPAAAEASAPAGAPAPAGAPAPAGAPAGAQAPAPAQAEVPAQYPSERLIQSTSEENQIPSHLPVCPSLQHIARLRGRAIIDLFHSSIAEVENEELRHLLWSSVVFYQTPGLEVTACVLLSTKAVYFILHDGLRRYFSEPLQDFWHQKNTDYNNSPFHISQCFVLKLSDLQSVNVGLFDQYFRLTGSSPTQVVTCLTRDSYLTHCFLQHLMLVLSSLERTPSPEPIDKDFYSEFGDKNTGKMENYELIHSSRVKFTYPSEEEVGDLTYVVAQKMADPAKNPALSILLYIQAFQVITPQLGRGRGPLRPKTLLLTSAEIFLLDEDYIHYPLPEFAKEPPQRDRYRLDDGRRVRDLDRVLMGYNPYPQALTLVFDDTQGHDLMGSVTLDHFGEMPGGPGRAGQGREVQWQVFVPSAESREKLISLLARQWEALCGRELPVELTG

As for `Fc1c(F)c(F)c2c(cnn2N=C2NCCN2)c1F`, the IC50 in test [1] was found to be 5830 nM. The Ki in test [2] worked out at 22700 nM; in test [3] it was 19793 nM; in [4] it was 3717 nM.
In turn, `Fc1cccc2c1cnn2N=C1NCCN1` had an IC50 in test [1] of 14800 nM. In addition, the Ki in test [2] is 6180 nM; in test [3] it was 3807 nM; in test [4], 416 nM.
As to `c1ccc2c(c1)cnn2N=C1NCCN1` [MARSANIDINE], the Ki in test [5] worked out at 79 nM; in test [6] it was 640 nM; in test [2], 16900 nM; in test [4] it was 14.05 nM; in test [9] it was 52 nM. For the same compound, the Intrinsic activity in [7] came out at 14%. The compound further gave an EC50 in test [8] of 93.3 nM.
In the case of `Fc1cccc2c1cnn2CC1=NCCN1`, in test [1], the concentration for half-maximal inhibition (IC50) was determined as 1770 nM. The Ki in test [2] was 21.9 nM; in [3], 534.7 nM; in test [4], 187.3 nM.

The values are drawn from ChEMBL document CHEMBL3351639, “Fluorinated analogues of marsanidine, a highly α2-AR/imidazoline I1 binding site-selective hypotensive agent. Synthesis and biological activities” (Eur J Med Chem, 2014).
